In ChEMBL document CHEMBL4196208, “Antiproliferative Sesquiterpenoids from Ligularia rumicifolia with Diverse Skeletons” (J Nat Prod, 2018):
Activity calls are given as the source filed them. The rule behind the calls is not given here.

Tests used:
Assay type in all cases: functional, cell-based
[1] = system: HGC-27; test: Antiproliferative activity against human HGC27 cells after 72 hrs by MTT assay; conditions: for IC50: HGC-27, 72 h
Method in brief: (§1)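 Human tumour lines HGC-27 (stomach), A-549 (lung), HeLa (cervical) and MV4-11 (leukemia) tested in a standard MTT assay, with taxol as positive control. Each assay repeated more than three times. IC50 calculated by the Reed and Muench method, reported as mean ± SD.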

[2] = system: HeLa; test: Antiproliferative activity against human HeLa cells after 72 hrs by MTT assay; method in brief: as §1
[3] = system: MV4-11; test: Antiproliferative activity against human MV411 cells after 72 hrs by MTT assay; conditions: for IC50: MV4-11, 72 h; method in brief: as §1
[4] = system: A549; test: Antiproliferative activity against human A549 cells after 72 hrs by MTT assay; conditions: for IC50: A549, 72 h; method in brief: as §1

| IC50 [2] | IC50 [3] | IC50 [4] | Compound | Activity [1] | Activity [2] | Activity [3] | Activity [4] | IC50 [1] |
| --- | --- | --- | --- | --- | --- | --- | --- | --- |
|  |  |  | C=C1[C@H]2[C@@H](/C(=C/C)C(=O)[C@H]2OC(=O)C(C)CC)[C@H]([C@@]2(C)CO2)[C@@H](OC(=O)C(C)CC)[C@H]1OC(=O)/C=C(\C)CC (some centres not stated) | inactive | inactive | inactive | inactive |  |
|  |  |  | C=C1[C@H]2[C@@H](/C(=C\C)C(=O)[C@H]2OC(=O)C(C)CC)[C@H]([C@@]2(C)CO2)[C@@H](OC(=O)C(C)CC)[C@H]1OC(=O)/C=C(\C)CC (some centres not stated) | inactive | inactive | inactive | inactive |  |
| 2.4 µM | 0.5 µM | 6.3 µM | C=C(C)[C@@H]1C[C@@]2(C)C(=CC1=O)[C@@H](O)C[C@@H](OC(=O)/C(C)=C\C)[C@@H]2C |  |  |  |  | 2.1 µM |
|  |  |  | C=C(C)[C@@H]1CCc2ccc(O)c(C)c2C1 | inactive | inactive | inactive | inactive |  |
|  |  |  | C=C(c1ccc(C)c(O)c1O)C(CC=C(C)C)OC(=O)/C(C)=C\C (configuration not stated) | inactive | inactive | inactive | inactive |  |
| 3.3 µM | 1.1 µM | 6.6 µM | C=C(C)[C@@H]1C[C@@]2(C)C(=CC1=O)CC[C@@H](OC(=O)CC(C)CC)[C@@H]2C (some centres not stated) |  |  |  |  | 3.6 µM |
|  |  |  | C=C(C)[C@@H]1C[C@@]2(C)C(=CC1=O)CC[C@@H](OC(=O)C=C(C)C)[C@@H]2C | inactive | inactive | inactive | inactive |  |
|  |  |  | C=C(C(CC=C(C)C)OC(=O)/C(C)=C\C)[C@@H]1C[C@H](O)[C@](C)(OC)C(=O)[C@H]1OC(=O)/C(C)=C\C (some centres not stated) | inactive | inactive | inactive | inactive |  |
|  |  |  | C=C(C(CC=C(C)C)OC(=O)/C(C)=C\C)[C@@H]1[C@@H](O)[C@@H]2O[C@]2(C)C(=O)[C@H]1OC(C)=O (some centres not stated) | inactive | inactive | inactive | inactive |  |
| 0.046 µM | 0.017 µM | 0.051 µM | CC(=O)O[C@H]1C(=O)[C@@]2(C)[C@H]([C@H](OC(=O)c3ccccc3)[C@]3(O)C[C@H](OC(=O)[C@H](O)[C@@H](NC(=O)c4ccccc4)c4ccccc4)C(C)=C1C3(C)C)[C@]1(OC(C)=O)CO[C@@H]1C[C@@H]2O [PACLITAXEL] |  |  |  |  | 0.028 µM |
|  |  |  | C=C1[C@H]2[C@H]([C@H]([C@@]3(C)CO3)[C@@H](OC(=O)/C(C)=C\C)[C@H]1OC(=O)/C=C(\C)CC)[C@@H](CC)C(=O)[C@H]2OC(=O)C(C)CC (some centres not stated) | inactive | inactive | inactive | inactive |  |
|  |  |  | C/C=C(/C)C(=O)O[C@@H]1CCC2=CC(=O)[C@H]([C@]3(C)CO3)C[C@]2(C)[C@H]1C | inactive | inactive | inactive | inactive |  |
|  |  |  | C=C(C(CC=C(C)C)OC(=O)/C(C)=C\C)[C@@H]1C[C@@H]2O[C@]2(C)C(=O)[C@@H]1OC(C)=O (some centres not stated) | inactive | inactive | inactive | inactive |  |
|  |  |  | C=C1[C@H]2[C@@H](/C(=C/C)C(=O)[C@H]2OC(=O)C(C)CC)[C@H]([C@@]2(C)CO2)[C@@H](OC(=O)CC(C)CC)[C@H]1OC(=O)/C=C(\C)CC (some centres not stated) | inactive | inactive | inactive | inactive |  |
|  |  |  | C/C=C(/C)C(=O)OC(CC=C(C)C)/C(C)=C1\C[C@@H](O)C(C)=C(OC(C)=O)C1=O (some centres not stated) | inactive | inactive | inactive | inactive |  |
|  |  |  | C=C1[C@H]2[C@@H](/C(=C\C)C(=O)[C@H]2OC(=O)C(C)CC)[C@H]([C@@]2(C)CO2)[C@@H](OC(=O)/C(C)=C\C)[C@H]1OC(=O)/C=C(\C)CC (some centres not stated) | inactive | inactive | inactive | inactive |  |
| 8.4 µM | 9 µM | 12.5 µM | C=C1[C@@H]2[C@H](OC(=O)C(C)CC)[C@H](OC(C)=O)[C@H]([C@@H](C)OC(=O)C[C@@H](C)O)[C@H]2[C@H]([C@@]2(C)CO2)[C@@H](OC(=O)/C(C)=C\C)[C@H]1OC(=O)/C=C(\C)CC (some centres not stated) |  |  |  |  | 6.1 µM |
|  |  |  | C/C=C(/C)C(=O)OC1=C(C)[C@H](O)C/C(=C(/C)C(CC=C(C)C)OC(=O)/C(C)=C\C)C1=O (some centres not stated) | inactive | inactive | inactive | inactive |  |
|  |  |  | C=C(C(CC=C(C)C)OC(=O)/C(C)=C\C)[C@@H]1[C@@H](O)[C@@H](OC(=O)/C(C)=C/C)[C@](C)(O)C(=O)[C@H]1OC(C)=O (some centres not stated) | inactive | inactive | inactive | inactive |  |

| IC50 [2] | IC50 [3] | IC50 [4] | Compound | Activity [1] | Activity [2] | Activity [3] | Activity [4] | IC50 [1] |
| --- | --- | --- | --- | --- | --- | --- | --- | --- |
|  |  |  | C=C1[C@H]2[C@@H](/C(=C/C)C(=O)[C@H]2OC(=O)C(C)CC)[C@H]([C@@]2(C)CO2)[C@@H](OC(=O)/C(C)=C\C)[C@H]1OC(=O)/C=C(\C)CC (some centres not stated) | inactive | inactive | inactive | inactive |  |
| 6.3 µM | 2.9 µM | 9.8 µM | C=C(C(CC=C(C)C)OC(=O)/C(C)=C\C)[C@@H]1C(=O)C(OC(C)=O)=C(C)[C@H](O)[C@H]1OC(=O)/C(C)=C\C (some centres not stated) |  |  |  |  | 2.2 µM |
|  |  |  | C/C=C(/C)C(=O)O[C@@H]1CCC2=CC(=O)[C@@H]([C@@]3(C)CO3)C[C@]2(C)[C@H]1C | inactive | inactive | inactive | inactive |  |
|  |  |  | C=C(C(CC=C(C)C)OC(=O)/C(C)=C\C)[C@@H]1[C@H](OC(=O)/C(C)=C\C)[C@@H]2O[C@]2(C)C(=O)[C@H]1OC(C)=O (some centres not stated) | inactive | inactive | inactive | inactive |  |
|  |  |  | C=C(C)[C@@H]1C[C@@]2(C)C(=CC1=O)CC[C@@H](O)[C@@H]2C | inactive | inactive | inactive | inactive |  |
| 5.7 µM | 2.5 µM | 13.5 µM | C=C(C)[C@@H]1C[C@@]2(C)C(=CC1=O)[C@H](O)C[C@@H](OC(=O)/C(C)=C\C)[C@@H]2C |  |  |  |  | 7.2 µM |
|  |  |  | C=C1[C@@H]2[C@H](OC(=O)C(C)CC)[C@H](OC(C)=O)[C@H]([C@@H](C)OC(=O)C[C@@H](C)O)[C@H]2[C@H]([C@@]2(C)CO2)[C@@H](OC(=O)CC(C)CC)[C@H]1OC(=O)/C=C(\C)CC (some centres not stated) | inactive | inactive | inactive | inactive |  |
|  |  |  | C=C1[C@H]2[C@@H](/C(=C\C)C(=O)[C@H]2OC(=O)C(C)CC)[C@H]([C@@]2(C)CO2)[C@@H](OC(=O)CC(C)CC)[C@H]1OC(=O)/C=C(\C)CC (some centres not stated) | inactive | inactive | inactive | inactive |  |
|  |  |  | C=C(C(CC=C(C)C)OC(=O)/C(C)=C\C)[C@H]1C[C@@H](O)C(C)=C(OC(C)=O)C1=O (some centres not stated) | inactive | inactive | inactive | inactive |  |
|  |  |  | C=C(C)[C@@H]1C[C@@]2(C)C(=CC1=O)CC[C@@H](OC(=O)/C(C)=C\C)[C@@H]2C | inactive | inactive | inactive | inactive |  |
|  |  |  | C=C1[C@H]2[C@@H]([C@@H]([C@@H](C)OC)C(=O)[C@H]2OC(=O)C(C)CC)[C@H]([C@@]2(C)CO2)[C@@H](OC(=O)C(C)CC)[C@H]1OC(=O)/C=C(\C)CC (some centres not stated) | inactive | inactive | inactive | inactive |  |
|  |  |  | C=C(C(CC=C(C)C)OC(=O)/C(C)=C\C)[C@@H]1[C@@H](O)[C@@H](OC(=O)/C(C)=C\C)[C@](C)(O)C(=O)[C@H]1OC(C)=O (some centres not stated) | inactive | inactive | inactive | inactive |  |
| 6.6 µM | 7.5 µM | 9.7 µM | C=C(C)[C@@H]1C[C@@]2(C)C(=CC1=O)CC[C@@H](OC(=O)CC(C)C)[C@@H]2C |  |  |  |  | 5.3 µM |
|  |  |  | C=C(C(CC=C(C)C)OC(=O)/C(C)=C\C)[C@@H]1C[C@H](Cl)[C@](C)(O)C(=O)[C@H]1OC(C)=O (some centres not stated) | inactive | inactive | inactive | inactive |  |
|  |  |  | C=C(C)[C@@H]1C[C@@]2(C)C(=CC1=O)CC[C@@H](OC(=O)/C(C)=C/C)[C@@H]2C | inactive | inactive | inactive | inactive |  |
|  |  |  | C=C(C(/C=C/C(C)(C)O)OC(=O)/C(C)=C\C)[C@@H]1[C@H](OC(=O)/C(C)=C\C)[C@@H]2O[C@]2(C)C(=O)[C@H]1OC(C)=O (some centres not stated) | inactive | inactive | inactive | inactive |  |
|  |  |  | C=C(C(CC=C(C)C)OC(=O)/C(C)=C\C)[C@@H]1C[C@H](O)[C@](C)(OC)C(=O)[C@H]1OC(C)=O (some centres not stated) | inactive | inactive | inactive | inactive |  |
|  |  |  | C=C1[C@H]2[C@@H]([C@@H]([C@@H](C)OC)C(=O)[C@H]2OC(=O)C(C)CC)[C@H]([C@@]2(C)CO2)[C@@H](OC(=O)/C(C)=C\C)[C@H]1OC(=O)/C=C(\C)CC (some centres not stated) | inactive | inactive | inactive | inactive |  |
|  |  |  | C=C1CO[C@H]2C[C@@H]1Cc1c2ccc(O)c1C | inactive | inactive | inactive | inactive |  |
